# Assay outcomes: PubChem BioAssay, several laboratories
# Most compounds without a hit are left out; they make up all but 6.8% or so of the library.
# HEK293 NFkB inh: lowers PMA/ionomycin-induced NF-kB signal in HEK293 cells; inhibition, % at 3 µM; 62,000 tested, 0.21% active; HEK-293 NF-kB luciferase reporter, luminescence;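 active = inhibition above the mean of all tested compounds plus 3 SD, cut at about 40% in these data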;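 note: 0% = stimulated DMSO wells and 100% = 10 µM reference inhibitor 5653914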
#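 Timing: 1 h pretreatment, 16 h stimulation, 37 °C; system: HEK-293 cells with stable firefly luciferase reporter driven by four HIV NF-kB elements; doses: 3 µM once, 0.30% DMSO; measured by: luciferase luminescence; control set: DMSO and 10 µM reference inhibitor; repeats: single test; reagent: PMA plus ionomycin mix as NF-kB-activating stimulus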
# M1 agonist: agonists of M1 muscarinic receptor | CHO-M1 cells, Fluo-4 calcium fluorescence, agonist mode; active compounds read high | B-score at 10 µM | 64,000 tested, 3% active | AID 626;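 active = fluorescence rise, raw or as B-score row- and column-corrected plate score, outside the 99.7% band of its plate's samples, either direction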
# Her2 expr inh: inhibitors of human Her2 kinase expression | 65,000 tested, 0.69% active | SKBR-3 HER2 protein level, AlphaScreen, 18-24 h; active compounds read low | HER2 level % of control, % at 10 µM;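 active = HER2 level under 5% of the carrier-only control; inconclusive = no clear call, values can overlap the other calls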;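 note: 100% = DMSO carrier and 0% = 500 nM PU-H71 HSP90 inhibitor; lower value means stronger loss of Her2 protein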
# M1 antag: blocks the rat M1 muscarinic receptor response to acetylcholine; P08482; CHO-M1 cells, Fluo-4 calcium, ACh EC80 antagonist mode; active compounds read low; B-score at 10 µM; 64,000 tested, 3.4% active; AID 628;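 active = calcium fluorescence response, raw or row-and-column corrected B-score, differing from the plate sample mean either way at a set confidence level, mostly lower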
# Cdc25B block: human M-phase inducer phosphatase 2 inhibition; P30305; AID 368; recombinant Cdc25B, OMFP fluorescence Ex485/Em525; 65,000 tested, 0.1% active; inhibition, %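 (compounds tested at 10 µM final in the well)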; in the data active = inhibition above about 50%
# MKP-1 inh: inhibitors of human MKP-1 phosphatase; P28562; recombinant MKP-1, OMFP hydrolysis fluorescence; inhibition, %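 (compounds tested at a single concentration somewhere between 10 and 100 µM)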; 65,000 tested, 0.15% active; AID 374;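 active = inhibition above about 50%, limit read from the data; inconclusive = inhibition over screen mean plus 3 SD, below that limit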;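 note: 0% = DMSO max control wells and 100% = wells with enzyme stopped by NaOH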
# M1 agonist conf: confirmation of rat M1 muscarinic receptor agonists | CHO-M1 cells, Fluo-4 calcium fluorescence, agonist mode; actives lie on both sides | 1,700 tested, 19% active | shares compounds with M1 agonist | AID 1488 | fluorescence change (max-min) at 10 µM;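 active = fluorescence change differs from the solvent-only DMSO control mean at a set confidence level in both duplicate runs; inconclusive = differs from solvent-only control mean in just one of two runs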;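 note: an EC20 dose of acetylcholine follows compound addition during the same imaging run; raw fluorescence intensity difference in instrument units with no normalization to controls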
# M4 ag counter: counter-screen for M1 agonists: activity at rat M4 receptor | shares compounds with M1 agonist | CHO M4/Gqi5 cells, Fluo-4 calcium fluorescence, agonist mode; actives lie on both sides | fluorescence change (max-min) at 10 µM | 1,700 tested, 9% active | AID 1741;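 active = fluorescence change differing from the plate's solvent-only control wells at 99.7% confidence in both duplicates, whether higher or lower; inconclusive = differs from solvent controls in only one of two duplicates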
# Target sequence (P08485 whole entry, looked up): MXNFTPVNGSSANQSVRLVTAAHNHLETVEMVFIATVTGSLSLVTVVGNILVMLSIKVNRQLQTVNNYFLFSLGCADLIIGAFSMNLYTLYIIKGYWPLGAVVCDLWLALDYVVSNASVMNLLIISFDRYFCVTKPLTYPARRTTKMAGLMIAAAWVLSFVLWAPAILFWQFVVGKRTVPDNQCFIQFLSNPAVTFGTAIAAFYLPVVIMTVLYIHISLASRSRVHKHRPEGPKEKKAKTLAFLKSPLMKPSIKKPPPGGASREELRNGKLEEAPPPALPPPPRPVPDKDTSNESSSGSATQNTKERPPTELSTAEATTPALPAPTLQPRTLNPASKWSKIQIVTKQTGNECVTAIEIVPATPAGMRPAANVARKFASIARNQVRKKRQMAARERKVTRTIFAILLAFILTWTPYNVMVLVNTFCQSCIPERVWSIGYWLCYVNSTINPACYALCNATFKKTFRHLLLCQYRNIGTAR
# An asterisk follows results filed as active; ? = inconclusive; / = no result given.
SMILES,HEK293 NFkB inh,M1 agonist,Her2 expr inh,M1 antag,Cdc25B block,MKP-1 inh,M1 agonist conf,M4 ag counter
O=C1CC(=O)N(Cc2ccco2)C(=O)N1,6,3*,93,0.41,5,1,?,-58
Cc1noc(C)c1COc1ccc(C(=O)NCc2ccccn2)cc1,15,-0.73,106,-0.056,-12,-2,/,/
CC(=O)NCCc1ccc(S(=O)(=O)N2CCOCC2)cc1,0,2.2*,114,0.75,7,-16,-3,-36
Cc1ccc(C)c(NC(=O)C2CC=CCC2C(=O)O)c1 (configuration not stated),13,0.61,89,0.038,-5,3,/,/
Cc1ccc(-c2noc(CCC(=O)NCCCN3CCN(c4ccc(F)cc4)CC3)n2)cc1,4,5.3*,91,-2.6*,-31,24,10,-29
COC(=O)Cn1c(CCS(=O)(=O)c2ccc(C)cc2)nc2ccccc21,8,0.33,111,-0.034,-7,-6,/,/
COc1ccc(-n2c(Cc3cc(=O)[nH]c(=O)[nH]3)nnc2SCC(=O)N2CCCC2)cc1,12,3.5*,97,0.15,-4,-4,-8.3,-18
COCCOC(=O)C(C#N)c1nc2ccccc2nc1N1CCCC1 (configuration not stated),8,-1.5,110,-0.55,-17,-26,/,/
Cc1ccc(Cl)cc1N1CCN(C(=O)c2cc3c(=O)n(C)c4ccccc4c3n2C)CC1,9,7.4*,54,-1.7,0,-1,-11,-56
Nc1nc2n(n1)C(c1cccc(Br)c1)CC(c1ccc(F)cc1)N2 (configuration not stated),2,-0.93,87,-0.31,7,23,/,/
Cc1ccc(-n2c(C)nc3c(cnn3-c3ccc(F)cc3)c2=O)cc1C,14,3.5*,49,-1.2,13,0,-15,?
CC(C)c1nnc(NC(=O)c2ccc(S(=O)(=O)N3CCOCC3)cc2)s1,0,-3.1*,84,-0.23,-12,0,?,?
Nc1c(C(=O)OCC2CCCO2)c2nc3ccccc3nc2n1-c1ccc2c(c1)OCCO2 (configuration not stated),23,5.9*,69,-0.2,8,37,-12,?
CCOC(=O)C1CCN(C(=O)COc2ccc(S(=O)(=O)NC(C)(C)C)cc2)CC1,11,-0.56,93,0.17,-5,31,/,/
CCCC(=O)N1CCN(c2ccc(NC(=O)c3cc4ccccc4o3)cc2Cl)CC1,27,6.9*,-9.9*,-1.6,-23,7,-17,-34
COn1c(=O)c(-c2ccc(Cl)cc2)[n+]([O-])c2ccccc21,13,-0.23,78,-0.17,-13,-6,/,/
CCN(CC(=O)NC(=O)NCc1ccco1)Cc1nc2ccccc2c(=O)[nH]1,12,0.013,99,0.067,-1,19,/,/
COc1ccc(C(=O)NCCc2c[nH]c3ccccc23)cc1S(=O)(=O)N1CCOCC1,1,0.031,110,-0.62,0,34,/,/
COc1cccc(OC)c1OCCCCCc1c(C)n[nH]c1C,-1,3*,109,-0.087,-2,-5,-17,-44
O=c1cc(CSc2nnc(COc3ccccc3Cl)o2)nc2sccn12,5,-1.5,101,-0.13,-11,-2,/,/
CN(CC(=O)Nc1ccc(C#N)cc1)Cc1ccc(Cl)cc1,5,-0.89,115,0.1,-2,-10,/,/
Cc1noc(C(=O)Nc2sc3c(c2C#N)CCC3)c1Cl,-32,-3.6*,100,-0.68,0,-1,2.9,-20
CCOc1cc(C(=O)Nc2ccccc2N2CCN(S(C)(=O)=O)CC2)cc(OCC)c1OCC,3,1.8*,68,-0.43,-2,15,-20,-34
c1ccc2c(c1)[nH]c1c(N3CCN(C4CCCCC4)CC3)ncnc12,/,-0.43,89,-2.2,0,-13,/,/
CNS(=O)(=O)c1cccc(C(=O)OCc2cc(Cl)cc3c2OCOC3)c1,24,-0.22,99,0.0089,-2,26,/,/
SMILES,HEK293 NFkB inh,M1 agonist,Her2 expr inh,M1 antag,Cdc25B block,MKP-1 inh,M1 agonist conf,M4 ag counter
CCCCCn1c(CNC(=O)c2cccs2)nc2ccccc21,10,0.045,98,0.19,/,/,/,/
Cn1c(=O)[nH]c(=O)c2[nH]c(N(Cc3ccccc3)Cc3ccccc3)nc21,21,-0.24,75,-0.3,-3,19,/,/
CC1(C)CC(=O)c2cc(OCC(=O)NCCCN3CCN(c4ccc(F)cc4)CC3)ccc2O1,13,13*,84,-0.87,-17,-22,11,-55
CCCCN1CCc2c([nH]c3c(C)cccc23)C1=O,-9,-0.074,62,0.52,-14,-2,/,/
CCOc1ccc(C2/C(=C(/O)c3ccc(Cl)cc3)C(=O)C(=O)N2CCCN(C)C)cc1OC (configuration not stated),5,0.61,93,0.016,2,-23,/,/
CCN(Cc1ccncc1)S(=O)(=O)c1ccc(C(C)=O)cc1,13,-0.11,102,-0.52,-5,2,/,/
CC(=O)OC1=C(C#N)Cn2ccc3cccc1c32,13,9*,116,0.58,9,-11,39,21
O=C(Nc1ccc(O)cc1)c1cc2n(n1)C(C(F)(F)F)CC(c1ccco1)N2 (configuration not stated),-8,-2.3*,59,0.38,-8,14,-10,-52
C=CCn1c2ccccc2c2nnc(SCc3ccc4nonc4c3)nc21,14,2.3*,74,0.36,-5,27,-22,-45
O=C(Nc1ccccc1NC(=O)c1c(F)c(F)c(F)c(F)c1F)c1c(F)c(F)c(F)c(F)c1F,14,2.9*,88,-1.6,-12,1,-4.4,?
O=C(COc1ccc(-n2cnnn2)cc1)NCCc1ccc(F)cc1,7,0.39,119,-0.3,6,4,/,/
O=C(c1ccco1)N1CCN(c2ncnc3c2oc2ccccc23)CC1,-12,14*,70,-1.3,0,22,-13,-26
